Source: ChEMBL document CHEMBL3994673, “Design and Synthesis of Potent and Selective PIM Kinase Inhibitors by Targeting Unique Structure of ATP-Binding Pocket” (ACS Med Chem Lett, 2017)
In brackets after ≈: the same amount, converted by molar mass.

Columns and labels:
[1] = target: T1, Serine/threonine-protein kinase pim-2 (Homo sapiens, UniProt Q9P1W9); test: Inhibition of full length recombinant human N-terminal GST-tagged PIM2 (1 to 311 residues) expressed in baculovirus infected sf21 cells using S6K2 peptide as substrate by electrophoretic mobility shift assay
[2] = target: T2, Serine/threonine-protein kinase pim-1 (Homo sapiens, UniProt P11309); test: Inhibition of PIM1 (unknown origin) using 5-FAM-RSRHSSYPAGT-CONH2 as substrate after 2 hrs by electrophoretic mobility shift assay
[3] = Stability in human liver microsomes assessed as parent compound remaining at 1 uM after 1 hr; assay type: ADME, microsome; details: read-out: Stability
In short: (§1)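 Compound at 1 μM incubated with liver microsomes (0.3 mg/mL protein) at 37 °C for 1 h; value is percent of parent remaining. Performed by a contract lab (Cerep).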

[4] = target: Protein kinase C alpha type (Homo sapiens) (UniProt P17252); test: Inhibition of full length recombinant human N-terminal GST-tagged PKCalpha (1 to 672 residues) expressed in baculovirus infected sf21 cells at 200 nM using PKC peptide as substrate by electrophoretic mobility shift assay relative to control
In short: (§2)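 Single-point screen of a 52-kinase panel with compound at 200 nM, read as % inhibition of each kinase; run by a contract lab (Carna Biosciences).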

[5] = Aqueous solubility of the compound in pH 7.4 PBS by HPLC-UV method; assay type: physicochemical
In short: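 Tested in PBS pH 7.4 with a final DMSO concentration of 2%; performed by a contract lab (Cerep).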

[6] = target: T2, Serine/threonine-protein kinase pim-1; test: Inhibition of full length recombinant human N-terminal His-tagged PIM1 (1 to 313 end residues) expressed in baculovirus infected sf21 cells at 200 nM using S6K2 peptide as substrate by electrophoretic mobility shift assay relative to control; in short: as §2
[7] = Stability in mouse liver microsomes assessed as parent compound remaining at 1 uM after 1 hr; assay type: ADME, microsome; details: read-out: Stability; in short: as §1
hERG (KCNH2) = hERG (KCNH2) (Homo sapiens, UniProt Q12809); test: Inhibition of human ERG expressed in CHO cells at 10 uM by patch clamp method relative to control; assay type: cell-based; details: CHO cells expressing human ERG
In short: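 hERG block measured by patch clamp with compound at 10 μM; performed by a contract lab (Cerep).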

[8] = target: Rho-associated protein kinase 1 (Homo sapiens) (UniProt Q13464); test: Inhibition of recombinant human N-terminal GST-tagged ROCK1 catalytic domain (1 to 477 residues) expressed in baculovirus infected sf21 cells at 200 nM using LIMKtide as substrate by electrophoretic mobility shift assay relative to control; in short: as §2
[9] = Permeability in human Caco2 cells at 10 uM; assay type: ADME, cell-based; details: Caco-2, read-out: permeability
In short: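 Caco-2 monolayer permeability measured with compound at 10 μM, reported in units of 10–6 cm/s; performed by a contract lab (Cerep).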

[10] = target: T3, Serine/threonine-protein kinase pim-3 (Homo sapiens, UniProt Q86V86); test: Inhibition of full length recombinant human N-terminal GST-tagged PIM3 (1 to 326 end residues) expressed in baculovirus infected sf21 cells at 200 nM using S6K2 peptide as substrate by electrophoretic mobility shift assay relative to control; in short: as §2
WI-38 = test: Growth inhibition of human WI38 cells after 48 hrs by CCK8 assay; assay type: cell-based; details: WI-38, 48 h
In short: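 Cells incubated with compound for 48 h for growth inhibition.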

[11] = Growth inhibition of human MOLM16 cells after 72 hrs by CCK8 assay; assay type: functional, cell-based; details: MOLM16, 72 h
[12] = target: Death-associated protein kinase 1 (Homo sapiens) (UniProt P53355); test: Inhibition of recombinant human N-terminal GST-tagged DAPK1 catalytic domain (1 to 289 residues) expressed in baculovirus infected sf21 cells at 200 nM using DAPK1tide as substrate by electrophoretic mobility shift assay relative to control; in short: as §2
[13] = target: T3, Serine/threonine-protein kinase pim-3; test: Inhibition of full length recombinant human N-terminal GST-tagged PIM3 (1 to 326 end residues) expressed in baculovirus infected sf21 cells using S6K2 peptide as substrate by electrophoretic mobility shift assay
[14] = target: T2, Serine/threonine-protein kinase pim-1; test: Inhibition of full length recombinant human N-terminal His-tagged PIM1 (1 to 313 end residues) expressed in baculovirus infected sf21 cells using S6K2 peptide as substrate by electrophoretic mobility shift assay
[15] = target: T4, Serine/threonine-protein kinase D2 (Homo sapiens) (UniProt Q9BZL6); test: Inhibition of full length recombinant human N-terminal GST-tagged PKD2 (1 to 878 end residues) expressed in baculovirus infected sf21 cells at 200 nM using GS peptide as substrate by electrophoretic mobility shift assay relative to control; in short: as §2
T4 sequence (whole entry): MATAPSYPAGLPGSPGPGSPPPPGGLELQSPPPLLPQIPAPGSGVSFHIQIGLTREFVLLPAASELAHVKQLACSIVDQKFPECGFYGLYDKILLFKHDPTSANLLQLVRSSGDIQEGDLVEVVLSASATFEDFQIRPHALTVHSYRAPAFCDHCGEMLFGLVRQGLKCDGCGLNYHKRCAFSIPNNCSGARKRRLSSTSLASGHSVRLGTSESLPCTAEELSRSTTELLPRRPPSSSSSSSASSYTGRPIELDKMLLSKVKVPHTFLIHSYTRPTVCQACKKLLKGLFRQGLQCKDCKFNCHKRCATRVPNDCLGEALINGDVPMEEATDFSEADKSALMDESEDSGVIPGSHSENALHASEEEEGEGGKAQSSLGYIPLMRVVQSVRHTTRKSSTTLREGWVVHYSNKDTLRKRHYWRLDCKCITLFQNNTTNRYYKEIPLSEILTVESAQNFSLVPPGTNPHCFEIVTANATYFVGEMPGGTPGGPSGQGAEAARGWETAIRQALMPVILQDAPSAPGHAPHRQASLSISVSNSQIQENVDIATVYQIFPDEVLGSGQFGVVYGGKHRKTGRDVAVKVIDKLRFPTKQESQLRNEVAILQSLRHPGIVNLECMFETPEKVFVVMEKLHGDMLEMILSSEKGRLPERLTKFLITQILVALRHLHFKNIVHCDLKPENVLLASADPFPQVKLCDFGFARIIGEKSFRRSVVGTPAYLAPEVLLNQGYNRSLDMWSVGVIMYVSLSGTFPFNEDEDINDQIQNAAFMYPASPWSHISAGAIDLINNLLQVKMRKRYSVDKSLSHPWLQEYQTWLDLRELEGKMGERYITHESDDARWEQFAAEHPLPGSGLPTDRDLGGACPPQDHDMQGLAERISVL

[16] = target: Platelet-derived growth factor receptor alpha (Homo sapiens) (UniProt P16234); test: Inhibition of recombinant human N-terminal GST-tagged PDGFRalpha cytoplasmic domain (550 to 1089 end residues) expressed in baculovirus infected sf21 cells at 200 nM using CSKtide as substrate by electrophoretic mobility shift assay relative to control; in short: as §2
[17] = target: T1, Serine/threonine-protein kinase pim-2; test: Inhibition of full length recombinant human N-terminal GST-tagged PIM2 (1 to 311 residues) expressed in baculovirus infected sf21 cells at 200 nM using S6K2 peptide as substrate by electrophoretic mobility shift assay relative to control; in short: as §2

SMILES | IC50 [1] | IC50 [2] | remaining at 1 h, 1 µM [3] | solubility [5] | inhibition [6] | remaining at 1 h, 1 µM [7] | inhibition at 10 µM (hERG (KCNH2)) | Papp at 10 µM [9] | inhibition [10] | IC50 (WI-38) | IC50 [11] | other results
Cc1ccc2c(/C=C3\Oc4c(ccc(O)c4CN4CCNCC4)C3=O)c[nH]c2n1 | 0.51 µM | 0.0038 µM |  |  |  |  |  |  |  |  |  | 
CCCCc1ccc2c(/C=C3\Oc4c(ccc(OC)c4CN4CCNCC4)C3=O)c[nH]c2n1 |  | 0.0021 µM |  |  |  |  |  |  |  |  |  | 
COc1ccc2c(c1CN1CCNCC1)O/C(=C\c1c[nH]c3ncccc13)C2=O | 0.39 µM | 0.00084 µM | 90% | ≥ 200 µM | > 50% | 72% | 19% | 21 nm/s | > 50% |  |  | inhibition [4]: > 75%; inhibition [8]: > 75%
CN1CCC(CNc2ccc3ncc(-c4cccc(OC(F)(F)F)c4)n3n2)CC1 [SGI-1776] |  |  |  |  |  |  |  |  |  | 1.7 µM | 0.6 µM | 
CCc1ccc2c(/C=C3\Oc4c(ccc(O)c4CN4CCNCC4)C3=O)c[nH]c2n1 |  | 0.016 µM |  |  |  |  |  |  |  |  |  | 
N[C@@H]1CCCN(c2c(/C=C3\SC(=O)NC3=O)cccc2-c2ccccc2)C1 |  |  |  |  |  |  |  |  |  | > 10 µM | 0.012 µM | 
COc1ccc2c(c1CN1CCNCC1)O/C(=C\c1c[nH]c3nc(Cl)ccc13)C2=O | 0.14 µM | 0.00041 µM | 82% | 21 µM (≈ 8.92 µg/mL) | 99% | 58% | 22% | 3.1 nm/s | > 99% |  |  | inhibition [12]: 80%; IC50 [13]: 0.0004 µM; IC50 [14]: 0.00049 µM; inhibition [15]: 62%; inhibition [16]: 61%; inhibition [17]: 41%
O=C1/C(=C/c2c[nH]c3nc(Cl)ccc23)Oc2c1ccc(O)c2CN1CCNCC1 | 0.14 µM | 0.0014 µM | 82% | 130 µM (≈ 53.4 µg/mL) | 99% | 63% | 30% | 17 nm/s | > 99% | > 10 µM | 0.2 µM | inhibition [12]: 57%; IC50 [13]: 0.00088 µM; IC50 [14]: 0.0013 µM; inhibition [15]: 30%; inhibition [16]: 63%; inhibition [17]: 58%
